# Assay outcomes (PubChem BioAssay)
# m5-HT2A agonist = activates the mouse 5-HT2A serotonin receptor | activation, % at 7.6 µM | 0.66% of 360,000 active | P35363 | CHO-K1 mHTR2A beta-arrestin complementation, luminescence; percent of 30 µM serotonin response | AID 624169;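 active = activation above a run cutoff, the mean activation of all tested compounds plus 3 SD, cut at about 14% in these data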;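 also: 0% = plate median of compound wells and 100% = 30 µM serotonin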
# NTR1 agonist = agonists of human neurotensin receptor NTR1; P30989; NTR1-U2OS beta-arrestin-GFP spot imaging, agonist mode; activation, % at 20 µM; 0.17% of 330,000 active;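 active = activation at or above 40% of the spot to cytoplasm intensity ratio, with at least 20 cells analyzed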;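 also: 0% = DMSO without peptide and 100% = 100 nM NTR1 peptide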
# MC4R ag barr = human MC4R agonism via beta-arrestin | AID 540308 | activation, % at 8.9 µM | U2OS MC4R beta-arrestin complementation, luminescence; percent of melanotan II response, DMSO zero | P32245 | 0.98% of 360,000 active;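 active = activation above a per-plate cutoff, the mean activation of sample wells on that plate plus 3 SD, cut at about 8% in these data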
# PREPL inh = inhibitors of human prolyl oligopeptidase-like enzyme PREPL; AID 2751; Q4J6C6; inhibition, % at 5.96 µM; recombinant PREPL, fluorescence polarization activity-based probe; 0.68% of 320,000 active; in the data active = inhibition above about 43%;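 also: 0% = enzyme with DMSO and 100% = wells lacking enzyme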
# Lipid droplet = hepatic lipid droplet formation modulation | inhibition, % at 6.5 µM | 0.4% of 240,000 active | AML12 mouse hepatocytes, oleate lipid droplets, BODIPY imaging;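 active = lipid droplet intensity inhibited by at least 50%, with more than 500 cells counted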
#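 Technique: fluorescence imaging, 20x objective, two fields per well / Assay system: AML12 hepatocytes (mouse) / Measure: % inhibition of lipid droplet signal / Doses: 6.5 µM single-point dosing / Incubation: overnight exposure / Reagent: 100 µM oleic acid challenge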
# MC4R antag cAMP = antagonists of human melanocortin 4 receptor (MC4R) | P32245 | MC4R-expressing cells, MTII-stimulated cAMP, LANCE TR-FRET | inhibition, % at 6.5 µM | 0.48% of 360,000 active | AID 540295;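 active = inhibition above its plate's cutoff, the mean of tested wells on that plate plus 3 SD, cut at about 29% in these data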;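 also: 0% = Melanotan II alone and 100% = Melanotan II plus saturating MCL0020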
#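 material = U2OS cells stably expressing human melanocortin 4 receptor (MC4R) | also added = Melanotan II challenge | dosing = single nominal compound dose of 6.5 µM | detection = TR-FRET with Eu-cAMP and labeled anti-cAMP, 671 nm | replication = singlicate | timing = compound 30 min, challenge 1 h, detection 1 h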
# MOR ag counter = counter-screen for mouse HTR2A agonists: human mu opioid receptor agonists | shares compounds with m5-HT2A agonist | U2OS OPRM1 beta-arrestin PathHunter, luminescence; DMSO 0%, DAMGO 9.3 µM 100% | activation, % at 9.3 µM | 5.3% of 2,300 active | AID 624380;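 active = mean activation above the mean of DMSO-only wells plus 3 SD, cut at about 0.5% in these data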
# Target sequence (P35372 whole entry, looked up): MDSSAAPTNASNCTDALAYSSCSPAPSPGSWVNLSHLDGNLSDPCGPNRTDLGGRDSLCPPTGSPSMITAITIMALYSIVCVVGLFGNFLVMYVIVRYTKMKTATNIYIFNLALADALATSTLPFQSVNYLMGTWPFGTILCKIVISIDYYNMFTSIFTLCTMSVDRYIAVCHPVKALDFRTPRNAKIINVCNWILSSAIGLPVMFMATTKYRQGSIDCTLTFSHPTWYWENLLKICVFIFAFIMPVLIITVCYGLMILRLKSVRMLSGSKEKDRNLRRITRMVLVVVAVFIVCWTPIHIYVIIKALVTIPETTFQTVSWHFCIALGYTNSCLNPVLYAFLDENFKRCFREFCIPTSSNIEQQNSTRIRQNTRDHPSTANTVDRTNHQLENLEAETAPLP
# m5-HT2A ag conf = confirmation of mouse HTR2A serotonin receptor agonists | shares compounds with m5-HT2A agonist | CHO-K1 PathHunter beta-arrestin recruitment, luminescence; DMSO 0%, 30 µM serotonin 100% | activation, % at 7.6 µM | 19% of 2,300 active | AID 624381;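 active = mean activation across triplicates above the hit threshold derived in the original primary screen, cut at about 15% in these data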
# Starred values were filed as active, the others as inactive; . = no result shown. The list is not random: actives were taken first. Their share in the collection is about 2.7%.
SMILES,m5-HT2A agonist,NTR1 agonist,MC4R ag barr,PREPL inh,Lipid droplet,MC4R antag cAMP,MOR ag counter,m5-HT2A ag conf
COc1cccc(OCC(O)CN2CCN(c3ccccn3)CC2)c1 (stereo unspecified),33*,0,1,-1,-3,4,-1,84*
CCN1C(=O)c2ccccc2Sc2ccc(C(=O)NC(C)C)cc21,6,4,-1,0,-1,0,.,.
Cc1cc(O)c2c(CN3CCN(Cc4ccccc4)CC3)cc(=O)oc2c1,20*,0,0,4,-5,10,0,18*
COCCN1CCC(CNCc2cn(-c3cc(C)ccc3C)nc2-c2ccccc2)C1 (stereo unspecified),-4,1,0,6,-35,4,.,.
CN1CC=C2C(C#N)=C(N)C(C#N)(C#N)[C@H](c3ccoc3)[C@H]2C1,3,-2,-2,34,-4,0,.,.
COc1ccc(CC(N)c2csc(Nc3cccc(OC)n3)n2)cc1 (stereo unspecified),0,.,2,.,.,-12,.,.
CSc1ccc(NC(=O)N2CCN(c3nc4ccccc4s3)CC2)cc1,18*,5,-2,16,-10,8,0.5*,1
CSc1ccccc1C(=O)N1CCC(CCC(=O)NC2CC2)CC1,15*,-2,-3,-9,1,-6,-1,-4
COc1ccc(CCn2c(C)cc(C(=O)CN3C(=O)C(=O)N(C4CCCC4)C3=O)c2C)cc1OC,-1,1,-2,.,.,6,.,.
CC(O)(c1cccnc1)c1nc(-c2cc(F)cc(F)c2)cs1 (stereo unspecified),-5,.,-2,.,.,0,.,.
NC(=O)Cn1c(=O)n(Cc2ccccc2)c(=O)c2cccnc21,-3,0,0,-7,-1,4,.,.
CCc1nc2ccc(C(=O)N3CCN(S(=O)(=O)CC)CC3)cn2c1N(C)Cc1cccs1,17*,.,-4,.,.,4,-1,-4
COc1ccc(NC(=O)C2CCN(S(=O)(=O)c3cccc4cccnc34)CC2)cc1OC,17*,0,-1,8,-4,5,0,-3
Cc1cccc2sc(NNC(=O)c3ccc(S(=O)(=O)N4CC(C)CC(C)C4)cc3)nc12 (stereo unspecified),15*,10,2,12,-3,25,0,3
Cc1c(NC(=O)c2ccc(Br)s2)c(=O)n(-c2ccccc2)n1C,1,-1,-1,5,14,-2,.,.
Cc1cc(C)cc(Cn2cc(CN3CC(N4CCN(Cc5ccccc5F)CC4)CS3(=O)=O)nn2)c1 (stereo unspecified),15*,.,.,.,.,.,0,5
CCN(CC)C(=O)CCNS(=O)(=O)c1ccc(C)cc1,15*,3,1,14,.,-3,-1,3
Cc1ccc(NCCCCO)cc1C,-3,-1,-1,16,-3,3,.,.
CC(OC(=O)CNC(=O)c1ccc(Cl)c(Cl)c1)C(=O)N1CCOCC1 (stereo unspecified),2,0,-1,20,.,20,.,.
Cc1cc(-c2cccs2)c2c(n1)sc1c(=O)[nH]c(=O)[nH]c12,17*,-1,1,10,18,-6,-1,-3
Cc1ccnc(NS(=O)(=O)c2ccc(NC(=O)CSc3nc(-c4ccccc4)cc(=O)[nH]3)cc2)n1,1,1,-1,13,2,2,.,.
Cc1nc2ccccc2c(=O)n1-c1ccc(NS(=O)(=O)c2ccccc2)cc1,15*,0,-1,0,.,2,0,-2
